Data as given in ChEMBL document CHEMBL1143168, “Conformational preferences of natural and C3-modified epothilones in aqueous solution” (J Med Chem, 2008).

Assays:
[1] = Induction of pig brain alpha-beta-tubulin polymerization; parameters: species or system Sus scrofa
Method in brief: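 Porcine brain tubulin at 10 µM. Polymerization followed by turbidity at 340 nm until a stable A340 plateau (equilibrium between soluble and polymerized tubulin). EC50 is the concentration inducing 50% of the maximum achievable polymerization. The maximum is the plateau beyond which higher compound concentration gives no further A340 increase.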

HCT-116 = test: Antiproliferative activity against human HCT116 cells after 72 hrs by methylene blue staining; format: functional, cell-based; conditions: HCT-116, 72 h
Method in brief: (§1)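 Human cancer cell lines exposed to compound for 72 h. Cells then fixed and total protein quantified by methylene blue staining. IC50 taken as concentration giving 50% growth inhibition.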

MCF7 = test: Antiproliferative activity against human MCF7 cells after 72 hrs by methylene blue staining; format: functional, cell-based; conditions: MCF7, 72 h; method in brief: as §1
[2] = Antiproliferative activity against human PC3M cells after 72 hrs by methylene blue staining; format: functional, cell-based; conditions: PC-3M; method in brief: as §1

Compound	EC50 [1] [µM]	IC50 (HCT-116) [µM]	IC50 (MCF7) [µM]	IC50 [2] [µM]
C/C(=C\c1csc(C)n1)[C@@H]1C[C@@H]2O[C@@H]2CCC[C@H](C)[C@H](O)[C@@H](C)C(=O)C(C)(C)CCC(=O)O1 [3-DEOXY-EPO A]	5.6	0.0844	0.0584	0.079
C/C(=C\c1csc(C)n1)[C@@H]1C[C@@H]2O[C@@H]2CCC[C@H](C)[C@H](O)[C@@H](C)C(=O)C(C)(C)[C@@H](O)CC(=O)O1 [EPOTHILONE A]	4.6	0.0028	0.0029	0.0064
C/C(=C\c1csc(C)n1)[C@@H]1C[C@@H]2O[C@@H]2CCC[C@H](C)[C@H](O)[C@@H](C)C(=O)C(C)(C)/C=C/C(=O)O1 [3-DEOXY-2,3-DIDEHYDRO-EPO A]	4.8	0.0162	0.0087	0.0248
